Compounds with a hit are over-represented: about 2.7% of the library has one in this group of screens.
ABCB1 inh – ABCB1 efflux pump inhibitors, primary screen, cell-based, multiplex, flow cytometry, ABCG2 counter-screen; inhibition, % at 6.6 µM; actives 0.067% (n = 190,000); CCRF-Adr cells, JC-1 efflux; in the data active = inhibition above about 40%;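 also: 0% = vehicle and 100% = reference inhibitor; higher value means more JC-1 retained so stronger ABCB1 efflux block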
Target sequence (P08183 whole entry, looked up): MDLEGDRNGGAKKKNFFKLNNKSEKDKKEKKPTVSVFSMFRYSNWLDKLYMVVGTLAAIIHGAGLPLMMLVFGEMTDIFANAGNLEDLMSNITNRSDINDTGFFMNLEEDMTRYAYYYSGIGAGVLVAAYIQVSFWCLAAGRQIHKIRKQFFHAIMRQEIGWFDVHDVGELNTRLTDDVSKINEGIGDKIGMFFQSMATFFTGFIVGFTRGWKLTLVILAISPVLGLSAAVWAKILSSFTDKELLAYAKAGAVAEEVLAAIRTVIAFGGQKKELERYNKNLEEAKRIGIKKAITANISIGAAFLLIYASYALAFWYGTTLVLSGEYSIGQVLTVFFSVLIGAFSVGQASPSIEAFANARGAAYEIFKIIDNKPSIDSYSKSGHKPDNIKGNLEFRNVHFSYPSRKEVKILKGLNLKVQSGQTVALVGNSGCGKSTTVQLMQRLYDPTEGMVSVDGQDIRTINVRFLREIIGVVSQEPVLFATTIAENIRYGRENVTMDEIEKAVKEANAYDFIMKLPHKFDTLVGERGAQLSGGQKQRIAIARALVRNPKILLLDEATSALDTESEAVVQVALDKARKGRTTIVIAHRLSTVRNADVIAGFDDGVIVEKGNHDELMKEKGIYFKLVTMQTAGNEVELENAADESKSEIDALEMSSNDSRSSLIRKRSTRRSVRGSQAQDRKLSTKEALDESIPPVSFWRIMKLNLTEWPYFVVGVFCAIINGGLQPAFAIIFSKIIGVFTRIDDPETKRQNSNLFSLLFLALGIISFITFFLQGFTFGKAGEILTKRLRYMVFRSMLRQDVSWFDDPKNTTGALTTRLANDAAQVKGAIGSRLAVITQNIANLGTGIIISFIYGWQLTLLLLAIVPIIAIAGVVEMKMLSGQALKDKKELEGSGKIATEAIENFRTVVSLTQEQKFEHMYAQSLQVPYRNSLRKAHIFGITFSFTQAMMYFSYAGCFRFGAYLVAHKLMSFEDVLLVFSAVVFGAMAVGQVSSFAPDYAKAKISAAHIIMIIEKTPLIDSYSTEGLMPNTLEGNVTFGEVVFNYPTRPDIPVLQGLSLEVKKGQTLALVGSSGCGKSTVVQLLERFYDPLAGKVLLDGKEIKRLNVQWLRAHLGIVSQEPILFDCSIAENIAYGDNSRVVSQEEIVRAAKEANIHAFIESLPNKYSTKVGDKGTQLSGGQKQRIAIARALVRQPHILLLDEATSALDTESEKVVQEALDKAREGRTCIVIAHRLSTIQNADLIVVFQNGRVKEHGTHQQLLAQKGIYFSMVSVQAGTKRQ
DTT redox prof – compounds producing H2O2 with reducing agent – biochemical, NIH compound library profiling, artefact control for MLSCN library redox annotation, primary screen; activation, % at 10 µM; AID 878, 2007; DTT-dependent redox cycling H2O2, phenol red/HRP absorbance; 100% = 100 µM peroxide control, 0% = buffer; actives 0.03% (n = 200,000);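 active = activation of at least 50% relative to the plate's high and low controls in the primary single-dose screen; inactive = activation below 50%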;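 also: compound incubated with DTT at 0.8 mM final as the reducing agent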
FLuc stim CS – FLuc activators, initial screening, artefact control for FLuc-dependent activation tests, biochemical, ATPlite luminescence. ATPlite luciferase biochemical, 10 min; 0 = ATP-free wells, 1 = DMSO control. 200,000 tested, under 10 active. Luciferin 4-monooxygenase (Photinus pyralis), P08659. activation factor at 10 µM;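 active = luciferase activation factor, scaled between plate controls, of at least 2 with compound at 10 µM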
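assay system = Luciferase/luciferin detection reagent, cell-free biochemical luciferase assay | also added = ATP substrate | times = 10 min post-reagent at room temperature | measured by = luminescence from luciferase reaction | measure = luciferase activation, seen as luminescence increase over controls | benchmarks = low control with PBS replacing ATP, high control enzyme plus ATP without compound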
FLuc inh counter – firefly luciferase enzyme inhibitors, primary screen, artefact control for luciferase-based inhibitor screens, biochemical, luminescence, ATPLite. 10 min. AID 1006, 2008. inhibition, % at 10 µM. Luciferin 4-monooxygenase (Photinus pyralis), P08659. actives 1.5% (n = 200,000);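 active = inhibition above about 50% when tested at 10 µM, limit read from the data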
ABCG2 inh – ABCG2 efflux pump inhibitors, primary screen, multiplex with ABCB1, IgMXP3 cells, flow cytometry | JC-1 efflux | inhibition, % at 6.6 µM | actives 0.1% (n = 190,000);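 active = inhibition above 80%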;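 also: 0% = DMSO and 100% = nicardipine control wells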
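test system = two drug-resistant human cell lines, ABCG2 and ABCB1 | amount = 3 million cells/mL final, two lines in 1:1 ratio | reagent = JC-1 transporter substrate | doses = one concentration, 6.6 µM final | incubation = 10 min at 25 °C | signal = flow cytometric JC-1 green MFI at 530 nm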
Measles CPE – compounds protecting cells from measles virus cytopathic effect, primary screen, measles RdRp inhibitor project, single point, MLSMR library, absorbance | Measles virus-infected cells, CPE protection | protection (pct of control), % at 4 µM | actives 1.5% (n = 140,000) | AID 841, 2007; in the data active = protection mostly above about 24%, no sharp cut-off; inactive = mostly below about 26%
The depositor's hits bear a star.

Screening CCCCCCCCCSc1n[nH]c(N)n1 returned ABCB1 inh 0.7, DTT redox prof -1.8, FLuc stim CS 1.1, FLuc inh counter -5.5, ABCG2 inh 16.5 and Measles CPE 59.9*.
Screening COc1ccc(Cc2nc3c4c(ncn3n2)Oc2c(ccc3ccccc23)C4c2ccc(OC)c(OC)c2)cc1 (configuration not stated) returned ABCB1 inh 12.1, DTT redox prof 0.5, FLuc stim CS 1, FLuc inh counter -2.4, ABCG2 inh 6.5 and Measles CPE 8.3.
CCc1nc(Nc2ccc3c(c2)OCO3)c2oc3ccccc3c2n1 was read as ABCB1 inh 0.8, DTT redox prof 1.5, FLuc stim CS 1, FLuc inh counter -4.8, ABCG2 inh 8.1 and Measles CPE 57.0*.
For O=C(CSc1cccc[n+]1[O-])Nc1cc2c(cc1Cl)C(=O)c1ccccc1C2=O the results were ABCB1 inh 2.0, DTT redox prof -0.7, FLuc stim CS 1, FLuc inh counter 1.8, ABCG2 inh 36.4 and Measles CPE 24.1*.
Screening COC(=O)c1ccc(-c2ccc(Cl)cc2)nc1C returned ABCB1 inh 0.1, DTT redox prof -0.3, FLuc stim CS 0.5, FLuc inh counter 50.5*, ABCG2 inh 9.4 and Measles CPE 5.1.
For CCOC(=O)c1cc(C(=O)Nc2cccc(C)c2)nn1C the results were ABCB1 inh 0.1, DTT redox prof 8.7, FLuc stim CS 0.4, FLuc inh counter 59.6*, ABCG2 inh 1.7 and Measles CPE 2.1.
Screening O=C(N=Nc1c(O)[nH]c2ccccc12)c1ccc(CN2CCOCC2)cc1 returned ABCB1 inh 0.7, DTT redox prof -0.8, FLuc stim CS 0.8, FLuc inh counter 22.1 and ABCG2 inh 18.6.
O=C(CCCN1C(=O)c2ccccc2C1=O)OC1CSCC1NC(=O)c1ccccc1 (configuration not stated) was read as ABCB1 inh 0.0, DTT redox prof 2.4, FLuc stim CS 1, FLuc inh counter -4.3, ABCG2 inh -0.4 and Measles CPE 6.0.
For O=C(CNC(=O)c1cccs1)c1ccc([N+](=O)[O-])cc1 the results were ABCB1 inh -0.5, DTT redox prof -0.1, FLuc stim CS 0.8, FLuc inh counter 25.0, ABCG2 inh -2.1 and Measles CPE 27.1.
Screening O=C(NC1CCCCC1)C(c1ccc(O)cc1)N(CC1CCCO1)C(=O)C1COc2ccccc2O1 (configuration not stated) returned ABCB1 inh 0.9, DTT redox prof -0.3, FLuc stim CS 1.1, FLuc inh counter -6.5, ABCG2 inh 2.2 and Measles CPE 9.9.
COc1ccc(NC(=O)c2csc(Cc3ccccc3)n2)cc1 was read as DTT redox prof 0.5, FLuc stim CS 0.8, FLuc inh counter 15.5 and Measles CPE 12.9.
`CN(C)c1ncccc1-c1nc2ccccc2s1` gave ABCB1 inh 0.0, DTT redox prof -0.2, FLuc stim CS 1, FLuc inh counter -3.2 and ABCG2 inh 0.0.
For O=C(CSCc1ccccc1)N=Nc1c(O)[nH]c2ccccc12 the results were ABCB1 inh 0.8, DTT redox prof 0.0, FLuc stim CS 1, FLuc inh counter -1.8, ABCG2 inh 19.6 and Measles CPE 11.7.
Screening O=C(c1cccc(C(F)(F)F)c1)c1c[nH]c(C(=O)NCC2CCCO2)c1 (configuration not stated) returned ABCB1 inh 1.7, DTT redox prof -2.0, FLuc stim CS 1, FLuc inh counter 0.6 and ABCG2 inh 15.9.
For N#Cc1c(/N=C/c2cccs2)sc2c1CCCCC2 the results were ABCB1 inh 0.3, DTT redox prof 0.7, FLuc stim CS 0.1, FLuc inh counter 86.5*, ABCG2 inh 47.1 and Measles CPE 14.0.
Screening Cc1ccc(-n2[nH]c(=O)c3cccnc32)cc1 returned ABCB1 inh 0.5, DTT redox prof 1.3, FLuc stim CS 1, FLuc inh counter -3.8, ABCG2 inh 42.7 and Measles CPE 28.0.
O=C(Nc1ccc(Br)cc1)C(c1ccccc1)c1ccccc1 was read as ABCB1 inh 0.3, DTT redox prof 1.1, FLuc stim CS 1.1, FLuc inh counter -12.5 and ABCG2 inh 5.1.
For Cc1ccc2[nH]c(=O)c(CN(Cc3cccs3)C(=S)NCc3ccco3)cc2c1 the results were ABCB1 inh 0.2, DTT redox prof -0.5, FLuc stim CS 0.9, FLuc inh counter 7.0, ABCG2 inh 2.5 and Measles CPE 9.2.
`CCCOc1ccc(-c2nnc(-c3ccco3)o2)cc1` gave ABCB1 inh -5.2, DTT redox prof 2.4, FLuc stim CS 0.2, FLuc inh counter 77.0*, ABCG2 inh -4.1 and Measles CPE 5.0.
Cc1cnc(NC(=O)C(C)N2CCN(C)CC2)s1 (configuration not stated) was read as ABCB1 inh 0.2, DTT redox prof -1.9, FLuc stim CS 1.1, FLuc inh counter -5.5 and ABCG2 inh 0.3.
Screening c1ccc2oc(-c3ccc4nc[nH]c4c3)nc2c1 returned ABCB1 inh 0.6, DTT redox prof 0.9, FLuc stim CS 0.3, FLuc inh counter 67.9*, ABCG2 inh 4.0 and Measles CPE 8.1.
`N#CC1(c2ccc(NC(=O)c3ccccc3)cc2)CCCC1` gave ABCB1 inh 1.0, DTT redox prof -3.5, FLuc stim CS 0.4, FLuc inh counter 60.7*, ABCG2 inh 5.2 and Measles CPE 1.6.
For N#CC(C#N)=C1CCc2ccccc2N1 the results were ABCB1 inh 1.2, DTT redox prof 0.2, FLuc stim CS 1, FLuc inh counter -4.3, ABCG2 inh 11.6 and Measles CPE 58.8*.
Screening O=C(N/N=C/c1ccccn1)c1ccccc1 returned ABCB1 inh -2.7, DTT redox prof -0.7, FLuc stim CS 0.4, FLuc inh counter 55.9*, ABCG2 inh -14.5 and Measles CPE 1.5.
For CCOc1nc(C#N)nc(N2CCCCC2)n1 the results were ABCB1 inh 0.7, DTT redox prof -2.5, FLuc stim CS 1, FLuc inh counter -2.0, ABCG2 inh 1.7 and Measles CPE 36.4*.
CCSC1=NSC2=NC(=O)/C(=C\c3coc4ccccc4c3=O)C(=N)N12 was read as ABCB1 inh 29.4, DTT redox prof 0.1, FLuc stim CS 1.1, FLuc inh counter -6.1, ABCG2 inh active and Measles CPE 10.8.

Screening results from PubChem.
